Measurements of several laboratories.
Compare with care: the assays were run in different laboratories.
Target: Ephrin type-B receptor 2 (EPHB2, Homo sapiens, UniProt P29323)
One construct used (P29323 19-1055): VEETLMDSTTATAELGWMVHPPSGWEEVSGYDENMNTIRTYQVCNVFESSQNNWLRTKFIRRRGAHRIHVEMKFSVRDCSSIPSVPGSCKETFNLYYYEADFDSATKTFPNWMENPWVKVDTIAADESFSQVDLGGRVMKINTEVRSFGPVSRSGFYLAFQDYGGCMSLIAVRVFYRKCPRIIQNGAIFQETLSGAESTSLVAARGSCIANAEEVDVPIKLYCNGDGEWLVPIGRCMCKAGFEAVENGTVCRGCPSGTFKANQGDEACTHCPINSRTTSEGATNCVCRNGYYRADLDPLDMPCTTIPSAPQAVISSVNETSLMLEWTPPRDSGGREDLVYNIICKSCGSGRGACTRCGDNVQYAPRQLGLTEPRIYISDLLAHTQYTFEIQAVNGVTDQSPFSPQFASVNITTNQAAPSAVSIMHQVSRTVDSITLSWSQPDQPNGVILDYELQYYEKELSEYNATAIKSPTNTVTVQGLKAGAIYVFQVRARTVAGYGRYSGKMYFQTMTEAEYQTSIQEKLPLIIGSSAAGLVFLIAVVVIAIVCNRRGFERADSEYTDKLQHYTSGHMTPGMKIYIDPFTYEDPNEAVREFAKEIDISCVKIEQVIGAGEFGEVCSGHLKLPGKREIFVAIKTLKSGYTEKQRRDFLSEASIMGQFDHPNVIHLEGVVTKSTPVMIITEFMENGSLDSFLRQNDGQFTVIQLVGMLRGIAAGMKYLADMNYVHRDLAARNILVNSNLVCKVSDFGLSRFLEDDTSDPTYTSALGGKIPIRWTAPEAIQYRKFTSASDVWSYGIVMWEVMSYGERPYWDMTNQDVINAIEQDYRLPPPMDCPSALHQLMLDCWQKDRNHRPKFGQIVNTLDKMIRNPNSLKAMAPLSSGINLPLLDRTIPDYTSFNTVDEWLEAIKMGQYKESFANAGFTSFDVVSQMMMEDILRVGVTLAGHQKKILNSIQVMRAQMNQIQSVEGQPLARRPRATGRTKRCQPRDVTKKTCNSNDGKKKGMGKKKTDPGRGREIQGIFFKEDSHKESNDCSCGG

The remaining binding of `CCC(=O)N[C@@H]1CC[C@H](C(=O)N(C)c2ccc(-c3nc4ccccc4o3)cc2)C1` is reported as 82% (cell-free assay; competition with immobilised ligand; 1 µM).
`COc1cc(Cl)c(C(=O)N[C@@H](CN[C@H]2CC[C@@H](N)CC2)Cc2ccc(C#N)cc2)cc1-c1ccc(CN[C@H](C)c2ccc(C)cc2)o1` gave a remaining activity of 123% (enzyme activity; inhibitor; 1 µM).
For `CN(C)C1CCN(CC#Cc2nn(C3CCCC3)c3nc(NCc4ccccc4)ncc23)C1` (centres unmarked), the inhibition was 8% (enzyme activity; inhibitor; FRET; 1 µM).
`O=C(NS(=O)(=O)c1ccc(NCC2CCOCC2)c([N+](=O)[O-])c1)c1ccc(N2CCN(Cc3ccc(C(F)(F)F)cc3-c3ccc(Cl)cc3)CC2)cc1Oc1cnc2[nH]ccc2c1` has a remaining binding of 100% (cell-free assay; competition with immobilised ligand; 1 µM).
`Nc1ncnc2occ(-c3ccc(NC(=O)Nc4cc(C(F)(F)F)ccc4F)cc3)c12` has a remaining signal of 0% (cell-free assay; 20 µM).
`Cc1ccc(Nc2nccc(N(C)c3ccc4c(C)n(C)nc4c3)n2)cc1S(N)(=O)=O` gave an inhibition of 44% (enzyme activity; inhibitor; 10 µM).
For `C[C@H](c1ccnc(Nc2nc3ccc(-c4cc(N(C)C)ncn4)cc3[nH]2)c1)N1CCN(C(=O)CC(F)(F)F)CC1`, the remaining binding was 93% (cell-free assay; competition with immobilised ligand; 0.1 µM).
With `O=C(Nc1cnn(-c2csc(C(=O)NC3COC3)c2)c1)Nc1ccccc1Cl` the remaining activity was 101% (enzyme activity; inhibitor; 5 µM).
With `CCN(CC)CCNC(=O)c1c(C)[nH]c(/C=C2\C(=O)Nc3ccc(F)cc32)c1C` the inhibition was 2% (enzyme activity; inhibitor; 0.3 µM).
`CC(C)CC(=O)N1CCc2nc(-c3ccc(Br)cc3)nc(N(C)Cc3ccccc3)c2C1` gave a remaining binding of 80% (cell-free assay; competition with immobilised ligand; 0.1 µM).
`CC(C)(O)[C@H]1CC[C@H](Nc2ccc3ncc(-c4cccc(C(F)(F)F)c4)n3n2)CC1` has a remaining activity of 93.5% (enzyme activity; inhibitor; 1 µM).
For `Oc1cccc(-c2nc(N3CCOCC3)c3oc4ncccc4c3n2)c1`, the remaining activity was 105% (enzyme activity; inhibitor; 10 µM).
The remaining signal of `COc1cc2ncnc(Nc3ccc(F)c(Cl)c3)c2cc1OCCCN1CCOCC1` is reported as 87.7% (cell-free assay; 0.5 µM).
For `c1ccc(CNc2nc(N3CCOc4ccccc43)nc3c2CCCC3)cc1`, the inhibition was 2.6% (target engagement in cells; inhibitor; chemoproteomics; 20 mM).
The remaining binding of `O=C(Nc1ccc(Oc2ccc(F)cc2)cc1)N1CCc2ncccc2[C@H]1c1ccc(F)cc1` is reported as 91% (cell-free assay; competition with immobilised ligand; 1 µM).
For `CNC(=O)c1cc2c(Oc3ccc(NC(=O)C4(C(=O)Nc5ccc(F)cc5)CC4)cc3)ccnc2cc1OC`, the inhibition was 95% (enzyme activity; inhibitor; radiometric; 1 µM).
`CN(C)c1ccc(C=C2C(=O)Nc3ccccc32)cc1` has a remaining signal of 86.5% (cell-free assay; 0.5 µM).
`O=C(Nc1cccnn1)N1CCC(=Cc2cccc(Oc3ccc(C(F)(F)F)cn3)c2)CC1` has a remaining binding of 100% (cell-free assay; competition with immobilised ligand; 1 µM).
For `Cc1cnc(NC2CCOCC2)nc1-n1cnc(C(=O)NC(CN)c2cc(F)cc(Cl)c2)c1` (centres unmarked), the remaining activity was 96% (enzyme activity; inhibitor; radiometric; 1 µM).
For `O=C1NC(=O)c2cc(Nc3ccc(F)cc3)c(Nc3ccc(F)cc3)cc21`, the remaining signal was 89.3% (cell-free assay; 0.5 µM).
With `CC(C)(C)c1nc2c(s1)c1nc(N)ncc1c1ccc(NS(=O)(=O)c3c(F)cccc3F)c(F)c12` the remaining activity was 91% (enzyme activity; inhibitor; radiometric; 1 µM).
With `Cc1cc(NC(=O)c2cccc3cc(-c4cccc5[nH]nc(N)c45)ccc23)ccc1F` the activity vs control was 102% (enzyme activity; inhibitor; 0.1 µM).
With `COc1cc(Nc2cnc(C#N)c(O[C@H](C)CN(C)C)n2)ncc1-c1cnn(C)c1` the remaining activity was 63% (enzyme activity; inhibitor; radiometric; 10 µM).
With `COc1cc2ncnc(Nc3ccc(Oc4ccccc4)cc3C)c2cc1OC` the inhibition was 25% (enzyme activity; inhibitor; 1 µM).
`CNC(=O)Nc1ccc2c(c1)[C@@]1(CC2)OC(=O)N(CC(=O)N(Cc2ccc(F)cc2)[C@@H](C)C(F)(F)F)C1=O` has a remaining binding of 87% (cell-free assay; competition with immobilised ligand; 1 µM).
`FC(F)c1nc2ccccc2n1-c1nc(N2CCOCC2)nc(N2CCOCC2)n1` gave a remaining activity of 106% (enzyme activity; inhibitor; 10 µM).
The inhibition of `COc1cccc2c(NCc3ccccc3)nc(-n3c(N)nc4ccccc43)nc12` is reported as 8.3% (target engagement in cells; inhibitor; chemoproteomics; 20 mM).
`Cc1nc(C2CCN(C(=O)c3ccc(OC(F)(F)F)cc3N)CC2)c2ncc(N3CCN(C)CC3)cc2n1` has a remaining binding of 100% (cell-free assay; competition with immobilised ligand; 1 µM).
`Cc1ccc(NC(=O)c2ccc(CN3CCN(C)CC3)cc2)cc1Nc1nc(-c2cccnc2)cs1` gave a remaining signal of 95.3% (cell-free assay; 0.5 µM).
